Results reported in ChEMBL document CHEMBL4219075, “Synthesis and evaluation of novel dolastatin 10 derivatives for versatile conjugations” (Bioorg Med Chem, 2018).
Activity calls are given as the source filed them. The rule behind the calls is not given here. Non-standard residues stand in square brackets, D forms with d. Residues, ends and D or L forms follow the SMILES beside them. *: point of attachment. Dolaproine = CO[C@@H]([C@@H]1CCCN1)[C@@H](C)C(=O)O; Dil = CC[C@H](C)[C@H](NC)[C@@H](CC(=O)O)OC; X1 = C[C@@H](N*)[C@@H](O)c1ccccc1; NMeV = CN[C@H](C(=O)O)C(C)C

What was measured:
SK-OV-3 = assay: Cytotoxicity against human SKOV3 cells after 2 days by cell titer 96 aqueous one solution based assay; assay type: functional; settings: SK-OV-3, 48 h
Procedure, shortened: (§1)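 Cells (DMEM + 10% heat-inactivated FBS for SKOV-3 and A549) seeded at about 5000−50000/well and held overnight at 37°C, 5% CO2. DMSO stocks were diluted into medium with 1% FBS and no folic acid. Compounds at various concentrations were added in triplicate and incubated 2 days. MTS reagent was added for 1–2 h, absorbance read at 490 nm, and percent survival calculated versus untreated wells.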

A549 = assay: Cytotoxicity against human A549 cells after 2 days by cell titer 96 aqueous one solution based assay; assay type: functional; settings: A549, 48 h; procedure, shortened: as §1
L1210 = assay: Cytotoxicity against mouse L1210 cells after 2 days by cell titer 96 aqueous one solution based assay; assay type: functional; settings: L1210, 48 h
Procedure, shortened: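 Mouse L1210 leukemia cells in RPMI-1640 + 10% heat-inactivated FBS were seeded at about 5000−50000/well and incubated overnight at 37°C, 5% CO2. Compounds were diluted in RPMI with 1% FBS and no folic acid, added at various concentrations in triplicate, and incubated 2 days. MTS was added for 1–2 h, A490 read, and survival expressed relative to untreated controls.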

[1] = Permeability of the compound at 200 umol/L after 5 hrs by PAMPA; assay type: ADME; settings: read-out: permeability
Procedure, shortened: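 Compound solution in the donor (receiver-plate) wells; 20% MeOH in PBS in the pre-coated filter-plate wells. The assembly was incubated 5 h at room temperature. Donor and acceptor concentrations were measured by LC-MS. Permeability was calculated from filter area 0.3 cm², donor 0.32 mL, acceptor 0.2 mL, t = 18,000 s and equilibrium concentration.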

Sus scrofa [2] = organism: Sus scrofa; assay: Inhibition of porcine brain tubulin polymerization measured every minute for 60 mins by absorbance spectroscopic analysis
Procedure, shortened: (§2)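 Fluorescence-based HTS kit assay run with porcine brain tubulin at about 100 µg per well in general tubulin buffer. Compound at 3, 1 or 0.3 µM final, in duplicate, added at the start. Run at 37°C for 60 min, reading OD 360 nm (emission 450 nm) each minute. Polymerization compared with buffer-treated tubulin.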

Sus scrofa [3] = organism: Sus scrofa; assay: Inhibition of porcine brain tubulin polymerization at 0.3 to 3 uM measured every minute for 60 mins by absorbance spectroscopic analysis; procedure, shortened: as §2
[4] = Ratio of IC50 for human SKOV3 cells to IC50 for porcine brain tubulin polymerization

| SMILES | IC50 (SK-OV-3) [nM] | IC50 (A549) [nM] | IC50 (L1210) [nM] | Papp at 5 h, 200 µM [1] [×10⁻⁶ cm/s] | inhibition (Sus scrofa [2]) | inhibition (Sus scrofa [3]) | Ratio IC50 [4] |
| --- | --- | --- | --- | --- | --- | --- | --- |
| CCNC(=O)c1csc([C@H](Cc2ccccc2)NC(=O)[C@H](C)[C@@H](OC)[C@@H]2CCCN2C(=O)C[C@@H](OC)[C@H]([C@@H](C)CC)N(C)C(=O)[C@@H](NC(=O)[C@H](C(C)C)N(C)C)C(C)C)n1 | 0.55 | 0.74 | 6.5 | 1.7 | Active |  |  |
| CC[C@H](C)[C@@H]([C@@H](CC(=O)N1CCC[C@H]1[C@H](OC)[C@@H](C)C(=O)N[C@@H](Cc1ccccc1)c1nc(C(=O)N(C)CCNC)cs1)OC)N(C)C(=O)[C@@H](NC(=O)[C@H](C(C)C)N(C)C)C(C)C | 0.19 | 1.9 | 14 | < 0.001 | Active |  |  |
| CC[C@H](C)[C@@H]([C@@H](CC(=O)N1CCC[C@H]1[C@H](OC)[C@@H](C)C(=O)N[C@@H](Cc1ccccc1)c1nc(C(=O)N(C)CCS)cs1)OC)N(C)C(=O)[C@@H](NC(=O)[C@H](C(C)C)N(C)C)C(C)C | 1.1 | 1.2 | 7 | 1.1 | Active |  |  |
| CC[C@H](C)[C@@H]([C@@H](CC(=O)N1CCC[C@H]1[C@H](OC)[C@@H](C)C(=O)N[C@@H](Cc1ccccc1)c1nc(C(=O)OCCS)cs1)OC)N(C)C(=O)[C@@H](NC(=O)[C@H](C(C)C)N(C)C)C(C)C | 0.13 | 6.9 | 14 | 0.005 | Active |  |  |
| CC[C@H](C)[C@@H]([C@@H](CC(=O)N1CCC[C@H]1[C@H](OC)[C@@H](C)C(=O)N[C@@H](Cc1ccccc1)c1nc(C(=O)OCCO)cs1)OC)N(C)C(=O)[C@@H](NC(=O)[C@H](C(C)C)N(C)C)C(C)C | 0.086 | 1.8 | 4.7 | 0.04 | Active |  |  |
| CC[C@H](C)[C@@H]([C@@H](CC(=O)N1CCC[C@H]1[C@H](OC)[C@@H](C)C(=O)N[C@@H](Cc1ccccc1)c1nc(C(=O)NCCO)cs1)OC)N(C)C(=O)[C@@H](NC(=O)[C@H](C(C)C)N(C)C)C(C)C | 4.7 | 1.7 | 28 | 0.02 | Active |  |  |
| CC[C@H](C)[C@@H]([C@@H](CC(=O)N1CCC[C@H]1[C@H](OC)[C@@H](C)C(=O)N[C@@H](Cc1ccccc1)c1nc(C(=O)NCCc2ccc(O)cc2)cs1)OC)N(C)C(=O)[C@@H](NC(=O)[C@H](C(C)C)N(C)C)C(C)C | 0.37 | 1.3 | 5.6 | 0.36 | Active |  |  |
| CC[C@H](C)[C@@H]([C@@H](CC(=O)N1CCC[C@H]1[C@H](OC)[C@@H](C)C(=O)N[C@@H](Cc1ccccc1)c1nc(C(=O)N(C)CCN)cs1)OC)N(C)C(=O)[C@@H](NC(=O)[C@H](C(C)C)N(C)C)C(C)C | 0.56 | 0.81 | 12 | 0.072 | Active |  |  |
| CC[C@H](C)[C@@H]([C@@H](CC(=O)N1CCC[C@H]1[C@H](OC)[C@@H](C)C(=O)N[C@@H](Cc1ccccc1)c1nc(C(=O)NCCS)cs1)OC)N(C)C(=O)[C@@H](NC(=O)[C@H](C(C)C)N(C)C)C(C)C | 0.44 | 1.9 | 31 | 1.1 | Active |  |  |
| CC[C@H](C)[C@@H]([C@@H](CC(=O)N1CCC[C@H]1[C@H](OC)[C@@H](C)C(=O)N[C@@H](Cc1ccccc1)c1nc(C(=O)N(C)CCO)cs1)OC)N(C)C(=O)[C@@H](NC(=O)[C@H](C(C)C)N(C)C)C(C)C | 1.5 | 1.6 | 8.5 | 0.077 | Active |  |  |
| CC[C@H](C)[C@@H]([C@@H](CC(=O)N1CCC[C@H]1[C@H](OC)[C@@H](C)C(=O)N[C@@H](Cc1ccccc1)c1nc(C(=O)OCCN)cs1)OC)N(C)C(=O)[C@@H](NC(=O)[C@H](C(C)C)N(C)C)C(C)C | 0.85 | 0.83 | 29 | 0.007 | Active |  |  |
| CC[C@H](C)[C@@H]([C@@H](CC(=O)N1CCC[C@H]1[C@H](OC)[C@@H](C)C(=O)N[C@@H](Cc1ccccc1)c1nc(C(=O)NCCN)cs1)OC)N(C)C(=O)[C@@H](NC(=O)[C@H](C(C)C)N(C)C)C(C)C | > 10 | > 10 | > 50 | 0.056 |  | Active | >30 |
| CC[C@H](C)[C@@H]([C@@H](CC(=O)N1CCC[C@H]1[C@H](OC)[C@@H](C)C(=O)N[C@H](C)[C@@H](O)c1ccccc1)OC)N(C)C(=O)[C@@H](NC(=O)[C@@H](NC)C(C)C)C(C)C (H-[NMeV]V[Dil][Dolaproine]-X1) | 0.66 | 1.3 | 2.1 | 0.079 |  |  |  |
| CCOC(=O)c1csc([C@H](Cc2ccccc2)NC(=O)[C@H](C)[C@@H](OC)[C@@H]2CCCN2C(=O)C[C@@H](OC)[C@H]([C@@H](C)CC)N(C)C(=O)[C@@H](NC(=O)[C@H](C(C)C)N(C)C)C(C)C)n1 | 0.024 |  |  | 3.2 | Active |  |  |
| CC[C@H](C)[C@@H]([C@@H](CC(=O)N1CCC[C@H]1[C@H](OC)[C@@H](C)C(=O)N[C@@H](Cc1ccccc1)c1nc(C(=O)NCCc2ccc(N)cc2)cs1)OC)N(C)C(=O)[C@@H](NC(=O)[C@H](C(C)C)N(C)C)C(C)C | 0.27 | 1.1 | 4.1 | 0.3 |  | Active | >30 |
| CC[C@H](C)[C@@H]([C@@H](CC(=O)N1CCC[C@H]1[C@H](OC)[C@@H](C)C(=O)N[C@@H](Cc1ccccc1)c1nc(C(=O)NCCNC)cs1)OC)N(C)C(=O)[C@@H](NC(=O)[C@H](C(C)C)N(C)C)C(C)C | > 10 | 9.9 | 27 | 0.004 | Active |  |  |
